# Measurements of several laboratories.
# Lines come from different studies, so protocols differ.
# Target: Phosphatidylinositol 4-phosphate 3-kinase C2 domain-containing subunit beta (PIK3C2B, Homo sapiens, UniProt O00750)
SMILES,read-out,mode,technique,concentration,measurement,value
C[C@H]1CC[C@H](n2c3cnccc3c3cnc(Nc4ccc5c(n4)CCN(C(=O)CO)C5)nc32)CC1,cell-free assay,,,1 µM,remaining signal,100%
CC#CC(=O)N1CCC[C@H]1c1nc(-c2ccc(C(=O)Nc3ccccn3)cc2)c2c(N)nccn12,enzyme activity,inhibitor,,1 µM,inhibition,0%
C1=C/COCc2cc(ccc2OCCN2CCCC2)Nc2nccc(n2)-c2cccc(c2)COC/1,binding,,,0.1 µM,remaining binding,87%
C=CC(=O)N1CCC([C@@H]2CCNc3c(C(N)=O)c(-c4ccc(Oc5ccccc5)cc4)nn32)CC1,enzyme activity,inhibitor,,1 µM,inhibition,0%
C#Cc1cnc(Nc2ccnc(CO)c2)nc1Nc1ccccc1S(C)(=O)=NC#N (centres unmarked),cell-free assay,,,1 µM,remaining signal,100%
CN1CCN(C(=O)c2ccc(NC(=O)Nc3ccc(N(C)c4ccnc(Nc5ccc(CS(C)(=O)=O)cc5)n4)cc3)cc2)CC1,binding,,,1 µM,remaining binding,100%
CCCCC(=O)Nc1ccc(-c2ccc3ncn(CCC)c(=O)c3c2)cn1,binding,,competition with immobilised ligand,0.5 µM,remaining binding,100%
N#Cc1ccc(NC(=O)Nc2ccccc2)cc1,cell-free assay,,competition with immobilised ligand,25 µM,remaining binding,79%
